Results as given in article PMC6150782 (Journal of molecular neuroscience : MN, 2018).
Converted amounts (≈) assume the structure as drawn.

Legend:
[1] = Aqueous solubility, shaken flask method; format: physicochemical
Outline: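 Shake-flask method at pH 1.2, 7.4 and 9.2. Dissolved concentration measured by HPLC against a standard curve.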

Log P = format: physicochemical
[2] = Mouse plasma pharmacokinetics; format: in vivo, CD1 mice
[3] = Metabolic stability in human liver microsomes; format: in vitro ADME
Outline: (§1)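 Test compound at 1 μM incubated with human or mouse liver microsomes for up to 60 min. Samples analysed by LTQ-Orbitrap XL mass spectrometry. Single determination per time point. Testosterone at 1 μM served as the metabolically labile control. Run by a contract lab.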

[4] = Metabolic stability in mouse liver microsomes; format: in vitro ADME
Outline: as §1

hERG channel = hERG channel (Homo sapiens, UniProt Q12809); test: hERG channel binding assay; settings: 10 μM; [3H]-dofetilide; HEK-293
Chain of hERG channel (Q12809 whole entry): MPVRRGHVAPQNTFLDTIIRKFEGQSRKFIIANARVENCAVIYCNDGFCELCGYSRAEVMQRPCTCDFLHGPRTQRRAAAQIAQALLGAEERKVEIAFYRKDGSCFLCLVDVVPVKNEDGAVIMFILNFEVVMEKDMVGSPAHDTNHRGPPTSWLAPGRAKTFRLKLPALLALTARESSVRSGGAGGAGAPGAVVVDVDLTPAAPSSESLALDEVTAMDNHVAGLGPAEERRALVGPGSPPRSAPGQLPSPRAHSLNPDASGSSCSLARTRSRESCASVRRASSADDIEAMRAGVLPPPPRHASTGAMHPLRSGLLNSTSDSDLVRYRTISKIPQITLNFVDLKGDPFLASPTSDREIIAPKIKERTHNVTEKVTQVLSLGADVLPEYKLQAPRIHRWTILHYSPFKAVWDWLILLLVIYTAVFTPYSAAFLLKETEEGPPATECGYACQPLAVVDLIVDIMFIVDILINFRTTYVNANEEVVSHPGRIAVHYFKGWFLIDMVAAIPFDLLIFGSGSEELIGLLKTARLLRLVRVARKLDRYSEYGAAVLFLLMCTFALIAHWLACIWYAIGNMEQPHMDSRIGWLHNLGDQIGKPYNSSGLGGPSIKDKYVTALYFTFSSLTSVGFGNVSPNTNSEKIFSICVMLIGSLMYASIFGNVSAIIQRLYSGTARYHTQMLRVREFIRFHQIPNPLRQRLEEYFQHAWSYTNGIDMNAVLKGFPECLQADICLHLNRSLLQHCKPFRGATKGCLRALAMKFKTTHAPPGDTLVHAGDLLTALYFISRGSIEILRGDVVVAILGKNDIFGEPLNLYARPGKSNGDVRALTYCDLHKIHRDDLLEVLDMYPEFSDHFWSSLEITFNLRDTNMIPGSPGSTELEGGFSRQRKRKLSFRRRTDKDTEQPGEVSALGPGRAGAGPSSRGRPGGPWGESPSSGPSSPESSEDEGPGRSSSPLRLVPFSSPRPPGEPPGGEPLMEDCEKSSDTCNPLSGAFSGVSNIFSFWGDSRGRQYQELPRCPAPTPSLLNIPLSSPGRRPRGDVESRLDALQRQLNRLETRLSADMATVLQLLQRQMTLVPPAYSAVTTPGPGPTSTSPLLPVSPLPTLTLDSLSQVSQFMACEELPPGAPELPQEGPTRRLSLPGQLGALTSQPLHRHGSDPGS
Outline: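 Binding to human recombinant hERG expressed in HEK-293 cells, using 3 nM [3H]-dofetilide. Test compound at 10 μM, 60 min at room temperature. Non-specific binding defined with 25 μM terfenadine. Reported as % inhibition of control specific binding. Run by a contract lab.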

[5] = Plasma protein binding, equilibrium dialysis, human plasma; format: in vitro ADME; settings: 1 μM, 5 hours at 37 °C
[6] = Plasma protein binding, equilibrium dialysis, mouse plasma; format: in vitro ADME; settings: 1 μM, 5 hours at 37 °C
[7] = system: dissociated rat hippocampal cultures; format: cell-based
Outline: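 Papain-dissociated E18 rat hippocampal cells at 10,000/well in serum-free Neurobasal/B27/GlutaMAX, used at days 12–14 after a medium change. Test compound (DMSO stock diluted in DPBS, ≤0.1% DMSO; 5 concentrations, n=5, two plates) added 5 min before 30 mM ethanol plus 300 μM ammonium acetate, then 5 h at 37 °C. CFDA 15 min at 37 °C, 30 min efflux wash, Triton lysis, Ex490/Em517. EC50 from 4-parameter logistic fit.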

[8] = system: dissociated rat hippocampal cultures; format: cell-based; remark: listed apart in the source
Outline: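 E18 rat hippocampal cultures at days 12–14 received test compound (5 concentrations, n=5, two plates) 5 min before 30 mM ethanol plus 300 μM ammonium acetate, then 5 h at 37 °C. Medium removed and 50 μM propidium iodide applied for 15 min in the dark at room temperature. Read at Ex536/Em590 minus cell-free blank wells. IC50 from 4-parameter logistic fit.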

hippocampal cultures [9] = format: cell-based, rat
hippocampal cultures [10] = format: cell-based, rat; settings: for cell death response at 30 min or 60 min of incubation / time points with significant cell death differences from control: 30 μM cannabidiol, 100 μM KLS-13019, day 18–19 cultures
CB2 = CB2 (Homo sapiens, UniProt P34972); test: CB2 binding; settings: 10 μM; 0.8 nM radioligand; human recombinant CHO cells
Chain of CB2 (P34972 whole entry): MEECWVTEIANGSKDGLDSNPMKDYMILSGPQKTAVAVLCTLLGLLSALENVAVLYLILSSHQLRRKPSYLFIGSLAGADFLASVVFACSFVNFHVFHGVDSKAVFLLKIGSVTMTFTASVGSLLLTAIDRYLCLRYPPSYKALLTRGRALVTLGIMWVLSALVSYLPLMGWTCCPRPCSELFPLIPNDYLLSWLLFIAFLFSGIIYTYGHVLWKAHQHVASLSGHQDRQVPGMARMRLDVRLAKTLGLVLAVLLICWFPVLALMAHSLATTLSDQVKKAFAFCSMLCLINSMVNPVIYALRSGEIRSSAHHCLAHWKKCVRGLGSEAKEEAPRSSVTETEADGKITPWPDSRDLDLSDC

hippocampal cultures [11] = test: Effect of CB2 antagonist AM 630 on neuroprotection from ethanol, CFDA assay; format: cell-based, rat; settings: AM 630 0.1 to 100 nM; 30 mM ethanol; 10 μM CBD or 100 nM KLS-13019
5HT1a = target: T1, 5HT1a (Homo sapiens, UniProt P08908); test: 5HT1a agonist binding; settings: 10 μM; data not shown
T1 sequence (P08908 1-422): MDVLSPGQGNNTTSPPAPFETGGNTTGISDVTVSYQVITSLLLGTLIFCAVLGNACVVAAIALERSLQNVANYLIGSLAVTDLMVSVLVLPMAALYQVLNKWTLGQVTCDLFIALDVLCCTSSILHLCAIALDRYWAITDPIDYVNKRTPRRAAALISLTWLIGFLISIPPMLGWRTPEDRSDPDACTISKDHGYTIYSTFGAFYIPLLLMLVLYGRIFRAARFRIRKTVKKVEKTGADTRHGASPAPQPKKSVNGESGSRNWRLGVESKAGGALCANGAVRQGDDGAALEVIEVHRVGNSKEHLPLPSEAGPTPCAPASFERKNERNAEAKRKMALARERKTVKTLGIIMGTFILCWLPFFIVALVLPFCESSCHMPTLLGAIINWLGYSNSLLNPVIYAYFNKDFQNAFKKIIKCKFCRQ

TRPV1 = TRPV1 (Homo sapiens, UniProt Q8NER1); test: TRPV1 receptor binding screen; settings: 10 μM; data not shown
Chain of TRPV1 (Q8NER1 whole entry, species assumed): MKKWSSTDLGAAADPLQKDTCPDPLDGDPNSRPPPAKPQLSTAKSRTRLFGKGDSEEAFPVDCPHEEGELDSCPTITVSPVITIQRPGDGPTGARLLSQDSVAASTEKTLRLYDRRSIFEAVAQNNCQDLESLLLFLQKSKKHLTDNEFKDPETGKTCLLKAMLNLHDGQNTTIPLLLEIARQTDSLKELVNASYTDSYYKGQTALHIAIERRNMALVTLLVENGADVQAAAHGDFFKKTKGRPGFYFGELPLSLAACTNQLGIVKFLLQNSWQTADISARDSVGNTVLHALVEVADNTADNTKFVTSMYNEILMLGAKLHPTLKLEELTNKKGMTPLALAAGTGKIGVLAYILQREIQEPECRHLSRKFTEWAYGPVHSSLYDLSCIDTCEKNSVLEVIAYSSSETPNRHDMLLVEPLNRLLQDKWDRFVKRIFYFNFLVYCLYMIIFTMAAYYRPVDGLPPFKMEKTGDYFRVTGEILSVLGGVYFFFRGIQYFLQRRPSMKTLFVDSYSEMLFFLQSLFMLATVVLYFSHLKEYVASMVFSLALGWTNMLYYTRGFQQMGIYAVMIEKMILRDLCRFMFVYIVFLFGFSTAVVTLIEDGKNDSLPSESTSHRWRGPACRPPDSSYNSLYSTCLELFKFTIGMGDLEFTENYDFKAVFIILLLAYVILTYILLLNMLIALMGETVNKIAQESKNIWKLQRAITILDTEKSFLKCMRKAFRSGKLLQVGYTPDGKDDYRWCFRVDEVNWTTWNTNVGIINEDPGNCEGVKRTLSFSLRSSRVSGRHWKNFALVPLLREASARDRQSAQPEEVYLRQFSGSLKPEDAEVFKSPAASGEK

PPARγ = target: T2, PPARγ (Homo sapiens, UniProt P37231); test: PPARγ agonist binding; settings: 10 μM; data not shown
T2 sequence (P37231 1-505): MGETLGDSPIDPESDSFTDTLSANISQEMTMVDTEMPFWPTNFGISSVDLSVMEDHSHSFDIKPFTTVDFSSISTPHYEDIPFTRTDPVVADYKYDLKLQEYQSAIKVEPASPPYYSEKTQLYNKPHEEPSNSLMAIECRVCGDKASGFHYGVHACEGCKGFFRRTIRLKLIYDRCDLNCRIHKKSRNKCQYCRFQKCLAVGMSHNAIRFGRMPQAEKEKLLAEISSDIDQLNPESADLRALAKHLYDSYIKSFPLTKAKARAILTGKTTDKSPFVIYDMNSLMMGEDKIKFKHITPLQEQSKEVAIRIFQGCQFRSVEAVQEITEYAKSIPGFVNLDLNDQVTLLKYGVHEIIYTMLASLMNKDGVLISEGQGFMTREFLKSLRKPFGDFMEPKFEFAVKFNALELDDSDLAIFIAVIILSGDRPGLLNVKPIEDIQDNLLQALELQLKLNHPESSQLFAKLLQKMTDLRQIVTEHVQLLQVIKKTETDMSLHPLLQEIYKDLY

[12] = Anticonvulsant activity in animal models; settings: in vivo
[13] = CD1 mice, plasma, 10 mg/kg p.o.
[14] = combined ethanol + ammonium acetate
[15] = compound alone in Captisol, 5 hours, day 14 cultures
[16] = male, CD1, mouse, plasma, po, 10 mg/kg

## C=C(C)[C@@H]1CCC(C)=C[C@H]1c1c(O)cc(CC2CN(C(C)=O)C2)cc1O [KLS-13019]
[1]
  Aqueous solubility: 87 µM
  fold increase in aqueous solubility in comparison to CBD: > five
Log P
  Log P: 3.42
[2]; CD1 mice, IV 2 mg/kg
  CL IV 2 mg/kg: 76.7 mL/min/kg
  Vss IV 2 mg/kg: 3.2 L/kg
[2]; [13]
  AUC p.o.: 617 ng·h/mL
  Cmax at 10 mg/kg p.o.: 1080 ng/mL
  Tmax p.o.: 15 min
[2]; CD1 mice, oral 10 mg/kg, IV 2 mg/kg
  F% (oral bioavailability): 67%
[2]; mice
  fold increase in F% in comparison to CBD: > 8 fold
[2]; mice, 10 mg/kg p.o.
  fold increase in AUC compared to CBD: 2.3 fold
[2]; mice, i.v. 2 mg/kg
  clearance (CL), i.v. arm: 4.6 mL/min/kg
[2]; mice, p.o.
  increase in T 1/2 in comparison to CBD: more than 50%
[3]; human liver microsomes, 1 μM
  Microsomal stability Human T 1/2: 5.69 min
[4]; mouse liver microsomes, 1 μM
  Microsomal stability Mouse T 1/2: 5.67 min
hERG channel
  hERG Potassium channel % Inhibition of specific binding: 12%
[5]
  Plasma protein binding Human % bound: 99.2%
[6]
  Plasma protein binding Mouse % bound: 99.2%
[7]; [14]
  efficacy of neuroprotection back to control levels (CFDA): full efficacy
  fold increase in neuroprotective potency vs CBD (relative EC50s, CFDA): 31 fold
[7]; read-out: EC50 for CFDA (neuroprotection), 30 mM Ethanol + 300 μM Ammonium Acetate, 5 hours, days 12–14
  EC50: 127 ± 27 nM
[8]; [14]
  efficacy of neuroprotection back to control levels (PI): full efficacy
  fold increase in neuroprotective potency vs CBD (relative IC50s, PI): 15 fold
[8]; read-out: IC50 for PI (neuroprotection), 30 mM Ethanol + 300 μM Ammonium Acetate, 5 hours, days 12–14
  IC50: 203 nM
Hippocampal cultures [9]; [15]
  TC50, neuronal viability assay: 81000 nM
Hippocampal cultures [9]; day 14 cultures, 5 hours
  maximal toxicity, % of control values: 73 ± 3 % of control
Hippocampal cultures [9]; day 19 cultures, time course at 30 μM cannabidiol, 100 μM KLS-13019
  maximal achieved toxicity, % of control, neuronal viability assay: 62 ± 3 % of control
Hippocampal cultures [9]; viability and cell death assays
  fold increase in TC50 relative to CBD: 5 fold
Hippocampal cultures [10]
  cell death response at 30 min or 60 min of incubation: no significant changes from controls
  time points with significant cell death differences from control: ≥ 3 h
Hippocampal cultures [10]; [15]
  TC50, cell death assay: ~100000 nM
CB2
  displacement of 3H-WIN-55212-2 radioactivity at CB2: 55%
Hippocampal cultures [11]
  effect of CB2 antagonist AM 630 on compound-mediated neuroprotection: had no effect
5HT1a
  receptor binding to 5HT-1a agonist site: no detectable interactions
TRPV1
  receptor binding TRPV1 (agonist): no detectable interactions
  receptor binding TRPV1 (antagonist): no detectable interactions
PPARγ
  receptor binding PPARγ (agonist): no detectable interactions
[12]
  anticonvulsant activity in animal models: lack of anticonvulsant activity

## C=C(C)[C@@H]1CCC(C)=C[C@H]1c1c(O)cc(CCCCC)cc1O [Cannabidiol, reference compound]
[1]; aqueous medium
  solubility: 17 µM (≈ 5.35 µg/mL)
[2]; CD1 mice, IV 2 mg/kg
  CL IV 2 mg/kg: 120 mL/min/kg
[2]; CD1 mice, plasma, 10 mg/kg p.o., 10 mg/kg
  T 1/2 p.o.: 207 min
[2]; male, CD1, mouse, plasma, iv, 2 mg/kg
  Vd: 7.5 L/kg
[2]; male, CD1, mouse, plasma, oral, 10 mg/kg
  bioavailability: 8%
[2]; [16]
  AUC: 268 ng·h/mL
  Cmax: 51 ng/mL
[3]; human, liver microsomes
  half-life at 1 μM: 3.75 min
[4]; mouse, liver microsomes
  half-life at 1 μM: < 5 min
hERG channel
  hERG Potassium channel % Inhibition of specific binding: 73%
[7]; [14]
  efficacy of neuroprotection back to control levels (CFDA): full efficacy
[7]; hippocampal cultures
  concentration required for full efficacy against oxidative stress toxicity: 10 µM
[8]; [14]
  efficacy of neuroprotection back to control levels (PI): full efficacy
Hippocampal cultures [10]
  cell death response at 30 min or 60 min of incubation: no significant changes from controls
  time points with significant cell death differences from control: ≥ 3 h
Hippocampal cultures [11]
  effect of CB2 antagonist AM 630 on compound-mediated neuroprotection: significantly attenuated

## O=C1CSC(c2ccccc2Cl)c2cc(Cl)ccc2N1 (stereo not shown) [CGP-37157, 7-Chloro-5-(2-chlorophenyl)-1,5-dihydro-4,1-benzothiazepin-2(3H)-one, reference compound]
Hippocampal cultures [10]; 5 hours, day 14 cultures
  concentration with significant increase in propidium iodide fluorescence: 100 µM
